Screens: PubChem, several laboratories
ADAM17 inh: inhibits human ADAM17; inhibition, % at 6.95 µM; hit rate 0.83% among 370,000; recombinant ADAM17, EDANS/DABCYL FRET peptide cleavage; AID 720648; P78536;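 active = inhibition above the mean of compounds lying between control limits plus 3 SD, set per campaign, cut at about 8.5% in these data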;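 note: 0% = DMSO-only wells as the low control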
MT1-MMP act inh: MT1-MMP (human) activation inhibition. hit rate 0.061% among 360,000. HT1080 RFP-PRO-GFP cells, GFP/RFP ratio fluorescence, overnight; percent of plate control window, DMSO zero. GFP/RFP ratio change, % at 20 µM. P50281;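 active = GFP/RFP ratio change of at least 30% with cell ATP level not reduced by more than half and red fluorescence within 50% of control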
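Assay system: HT1080 RFP-PRO-GFP cells | Dosing: 20 µM single dose, 1% DMSO | Incubation: Cells overnight before dosing, compound overnight, 37 °C, 5% CO2 | Evaluation: GFP/RFP fluorescence ratio | Control set: DMSO-only wells and HT1080 RFP-L50D-GFP cell wells as references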
ADAM10 inh: ADAM10 inhibition, QFRET primary screen. AID 720582. O14672. inhibition, % at 7 µM. hit rate 0.62% among 370,000. recombinant ADAM10, EDANS/DABCYL FRET peptide cleavage, 3 h;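 active = inhibition above a per-campaign cutoff equal to the mean of compounds falling between control-based bounds plus 3 SD, cut at about 20% in these data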;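 note: 0% = DMSO wells while the 100% control is not disclosed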
DDE Tn7 FP inh: disrupts Tn7 cyclic peptide binding to fibrin D-Dimer-E complex | hit rate 0.13% among 370,000 | inhibition, % at 8.3 µM | P02675 | FP displacement of FITC-Tn7 peptide from fibrin DD(E); 0% = median of compound wells per plate;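 active = inhibition above the mean of compounds falling within the control limits plus 3 SD of them, cut at about 14% in these data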;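 note: 0% = plate median of compound wells and 100% = 10 µM Aha-Tn7 peptide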
Target sequence (P02675 whole entry, looked up): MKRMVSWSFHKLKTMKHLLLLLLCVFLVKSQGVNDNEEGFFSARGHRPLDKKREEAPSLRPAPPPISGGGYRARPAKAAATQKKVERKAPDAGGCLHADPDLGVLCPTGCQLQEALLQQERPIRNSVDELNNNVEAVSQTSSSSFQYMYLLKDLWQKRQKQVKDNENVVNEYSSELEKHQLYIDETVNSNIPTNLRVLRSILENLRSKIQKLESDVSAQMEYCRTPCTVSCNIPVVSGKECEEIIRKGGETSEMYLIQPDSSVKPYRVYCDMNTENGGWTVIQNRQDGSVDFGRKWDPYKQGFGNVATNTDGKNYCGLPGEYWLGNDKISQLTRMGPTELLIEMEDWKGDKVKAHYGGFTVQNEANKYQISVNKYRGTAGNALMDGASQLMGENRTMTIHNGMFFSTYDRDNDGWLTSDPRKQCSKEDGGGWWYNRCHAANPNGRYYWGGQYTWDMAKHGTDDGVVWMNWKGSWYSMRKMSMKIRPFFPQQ
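Also added: labelled Tn7 tracer, 0.1 µM; Assay system: human fibrin DD(E) protein; Amount: 2 µM fibrin DD(E); Schedule: 10 min compound pre-incubation, 3 h probe incubation at room temperature; Repeats: one replicate per compound; Read-out basis: percent inhibition; Measured by: fluorescence polarization of the labelled Tn7 tracer.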
DDE Tn6 FP inh: DD(E)-Tn6 binding inhibition, primary FP screen. Fibrin DD(E) TRITC-Tn6 fluorescence polarization displacement. inhibition, % at 8.3 µM. hit rate 0.21% among 370,000;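 active = inhibition above a per-campaign cutoff: mean of compounds within control limits plus 3 SD, cut at about 15% in these data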;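 note: 0% = median of all compound wells on the plate and 100% = blocking peptide control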
Tn7 DDE conf: confirmation of inhibitors of Tn7 binding to human fibrin DD(E); hit rate 5% among 460; shares compounds with DDE Tn7 FP inh; FP displacement of TRITC-Tn7 peptide from DD(E); 0% set at plate's compound-well median; inhibition, % at 8.3 µM;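 active = inhibition above the campaign cutoff, the mean of compounds within control limits plus 3 SD, cut at about 14% in these data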;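 note: 100% = median FP of high control wells holding Aha-Tn7 inhibitor peptide; displacers lower polarization since freed probe rises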
Tn7 DDE ctr: counter-screen hit for Tn7 peptide-fibrin DD(E) binding disruption | hit rate 3% among 460 | TRITC-Tn7 probe displacement, fluorescence polarization | inhibition, % at 8.3 µM | shares compounds with DDE Tn7 FP inh;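 active = inhibition above the cutoff, the mean of compounds lying between the control bounds plus 3 SD of those compounds, cut at about 17% in these data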;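 note: 0% = median of compound sample wells and 100% = excess unlabeled Aha-Tn7 peptide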
Starred values were filed as active, the others as inactive; i = inactive; . = no result shown. Only some compounds are listed: those with a hit (about 1.6% of all), similar ones and a draw of the others.

SMILES | ADAM17 inh | MT1-MMP act inh | ADAM10 inh | DDE Tn7 FP inh | DDE Tn6 FP inh | Tn7 DDE conf | Tn7 DDE ctr
Cc1cc2ccccc2n1CCNC(=O)c1ccccc1 | -1.7 | 61.5 | -0.1 | 0.3 | 14.8 | . | .
COC(=O)c1cc2occc2n1CC(=O)Nc1ccc(C)cc1C | -3.8 | -3.2 | 0.6 | 14.1* | 0.5 | 5.0 | 1.2
COc1ccc(NC(=O)C[C@H]2C(=O)N(c3ccc(Br)cc3)C[C@@H]2c2ccc(OC)cc2)cc1 | 5.0 | -4.8 | 18.1 | 14.1* | 8.8 | 5.4 | 0.4
Cc1ccc(CSc2nnc3ccc(-c4ccncc4)nn23)cc1 | -6.5 | -8.3 | -6.4 | 14.4* | 2.4 | 0.1 | -0.6
COc1ccc(C(C)(C)C)cc1NC(=O)c1cncc(Br)c1 | -2.2 | -2.7 | 6.0 | 15.7* | 4.8 | 0.7 | -1.3
Cc1ccc(C2CC(=O)Nc3cc4c(cc32)OCO4)o1 (configuration not stated) | -8.3 | -3.9 | -10.9 | 15.4* | 14.3 | 6.5 | 3.0
COC(=O)[C@]12C[C@H](CC(=O)NCCC(C)C)C(=O)N(Cc3cccc4ccccc34)C1=C[C@H](C(C)(C)C)O[C@@H]2C | 5.5 | . | 11.8 | -0.7 | 0.1 | . | .
CCCCS(=O)(=O)N1CCCc2nc(-c3ccc(OC)cc3)ccc21 | -28.9 | . | -113.8 | 0.6 | 0.0 | . | .
CN(C)/C=N/c1cc(=O)[nH]c(=O)n1CC1CC1 | -3.8 | 0.9 | 0.7 | 0.1 | 4.0 | . | .
COc1ccc(OC)c(CNn2c(-c3cccc(C)c3)nc3ccccc3c2=O)c1 | -4.6 | -6.0 | -1.3 | 0.2 | 1.2 | . | .
COc1cc2c(c(OC)c1OC)-c1ccc(NCc3ccccc3)c(=O)cc1C(NC(C)=O)CC2 (configuration not stated) | -7.8 | 21.0 | -27.8 | 14.6* | -1.4 | -6.7 | -10.6
O=C(NC1CCN(S(=O)(=O)c2ccc(Cl)cc2)CC1)C1CCCCC1 | 1.4 | -0.2 | 10.9 | 14.3* | 3.3 | -0.7 | -5.8
Cc1cc2nc3c(=O)n(CCc4ccccc4)c(=O)[nH]c3nc2cc1N | -12.6 | -120.4 | -12.1 | 22.8* | -4.6 | 6.8 | 4.8
C=C(C)C1CC=C(C)/C(=N/NC(=O)c2ccc(NC(=O)CCC)cc2)C1 (configuration not stated) | -4.4 | 1.4 | -5.2 | 14.3* | 6.1 | 7.8 | 2.9
Fc1cccc(CCN2C(=S)NC[C@@H]2Cc2ccccc2)c1 | -0.5 | -0.7 | 5.5 | 15.3* | 1.6 | 3.8 | 1.4
Cc1cc2nc3c(=O)[nH]c(=S)[nH]c3nc2cc1NC(=O)C(F)(F)F | -5.4 | -45.8 | 0.2 | 15.7* | 4.2 | -7.1 | -10.0
FC(F)(F)c1ccc(Cn2ccc3ccc(-c4ccc5ccn(Cc6ccccc6)c5c4)cc32)cc1 | -7.6 | . | -23.2 | -0.7 | 3.1 | . | .
COc1ccc(S(=O)(=O)Nc2cc3c4c(oc3c3ccccc23)CCCC4=O)cc1 | 6.8 | -1.1 | 8.8 | -1.1 | -3.1 | . | .
COc1cc(NC(=O)C2CCCN(S(=O)(=O)c3ccc(C)cc3)C2)cc(OC)c1 (configuration not stated) | 4.0 | . | 6.0 | 6.7 | 6.0 | . | .
COc1ccc(/C=N/c2c(-c3ccco3)nc3ccccn23)cc1OC | -27.5 | 2.5 | -84.3 | 14.9* | -4.9 | 8.0 | 3.3
COc1ccc(N(C(=O)CNC(=O)c2ccco2)C(C(=O)NC2CCCC2)c2ccco2)cc1 (configuration not stated) | -1.0 | -0.4 | -6.3 | -3.0 | 1.2 | . | .
CCC(=O)Nc1nc(CC(=O)Nc2ccccc2OC)cs1 | -5.0 | 2.7 | 7.9 | 1.8 | 1.6 | . | .
CCCCn1c(N)c(Br)c(=O)[nH]c1=O | -5.2 | 0.9 | -7.7 | 0.6 | -0.9 | . | .
Cc1cc2c(s1)c1cnn(Cc3cc(F)c(F)cc3F)c(=O)c1n2C | -1.0 | . | -2.6 | 9.3 | 6.7 | . | .
O=S(=O)(c1ccc(C(F)(F)F)cc1)N1CCCc2nc(-c3ccc(F)cc3)ccc21 | -4.4 | . | -10.5 | 9.9 | 14.8 | . | .
CC1=CC(C)(C)NC(=S)N1c1ccc(C)cc1 | -2.8 | -1.4 | 2.4 | 6.7 | -4.1 | . | .
COc1ccc2c(CC(=O)O)cc(=O)oc2c1 | -105.8 | 0.0 | -290.1 | 15.1* | 3.8 | 0.2 | -3.4
